Measurements published in ChEMBL document CHEMBL2029264, “Indole-based fibrates as potential hypolipidemic and antiobesity agents” (J Med Chem, 2012).

How the values were obtained:
Rattus norvegicus [1] = assay: Antihyperlipidemic activity in HFD-induced hyperlipidemic Charles Foster rat assessed as decrease in plasma VLDL-phospholipid level at 100 mg/kg, po administered for 4 weeks relative to control; assay type: functional; design: scale not given: the % may be the effect or the level left
In short: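 After 4 weeks high-fat feeding plus 4 weeks daily dosing, overnight fast, retro-orbital blood into EDTA tubes. Serum split into VLDL, LDL and HDL by polyanionic precipitation; each fraction assayed for TC, PL, TG and apoprotein (mg/dL plasma). Pooled data from 6 rats/group, mean ± SD, dosed groups compared with high-fat group.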

Rattus norvegicus [2] = assay: Toxicity in HFD-induced hyperlipidemic Charles Foster rat at 100 mg/kg/day, po administered for 4 weeks by autopsy analysis; assay type: organism-based; design: route oral; settings: in vivo, 672 h
In short: (§1)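 Male Charles Foster rats (200−225 g) were fed a high-fat diet for 4 weeks, then dosed at 100 mg/kg/d alongside the same diet for 4 more weeks. Survival was monitored. After an overnight fast, blood was drawn and the animals were sacrificed. Macroscopic inspection and autopsy were then performed, with n = 6 per group.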

Rattus norvegicus [3] = assay: Toxicity in HFD-induced hyperlipidemic Charles Foster rat at 100 mg/kg/day, po administered for 4 weeks by macroscopic analysis; assay type: organism-based; design: route oral; settings: in vivo, 672 h; in short: as §1
Rattus norvegicus [4] = assay: Antihyperlipidemic activity in HFD-induced hyperlipidemic Charles Foster rat assessed as increase in cholic acid excretion in feces at 100 mg/kg/day, po administered for 4 weeks measured after 30 days relative to control; assay type: functional
In short: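 Rats fed high-fat diet 4 weeks, then diet plus daily dosing 4 weeks. Cholic and deoxycholic acid excreted in feces measured; dosed groups compared with high-fat group, control compared with high-fat group.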

Row | SMILES | Activity (Rattus norvegicus [1]) [%] | Activity (Rattus norvegicus [2]) | Activity (Rattus norvegicus [3]) | Activity (Rattus norvegicus [4]) [%]
1 | CCOC(=O)C(C)Oc1ccc(C(c2cn(CC)c3ccccc23)c2cn(CC)c3ccccc23)cc1 (stereo unspecified) | 16 | Non-toxic | Non-toxic | 26
2 | CCOC(=O)CCCOc1ccc(C(c2cn(C)c3ccccc23)c2cn(C)c3ccccc23)cc1 | 11 |  |  | 21
